Bioassay records from PubChem BioAssay.
Hits are enriched below; roughly 3.5% of the tested compounds scored in any of these assays.
sEH inhibitor: blocks human soluble epoxide hydrolase activity. recombinant human sEH enzymatic activity assay. AID 707. inhibition, % at 2 µM. hit rate 0.34% among 91,000; in the data active = inhibition above about 80%
sEH activator: soluble epoxide hydrolase (human) activation; purified human sEH enzymatic activity, activator screen; activation, % at 2 µM; hit rate 0.04% among 91,000; AID 717; in the data active = activation above about 37%
HIV Rev-RRE inh: inhibitors of HIV-1 Rev-RRE RNA interaction | P05866 | Rev peptide-RRE RNA binding, FRET | inhibition, % at 8 µM | hit rate 0.79% among 97,000 | AID 704;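 active = inhibition above the screen-wide mean plus 3 SD, cut at about 35% in these data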;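 note: 0% = median DMSO wells and 100% = median Neomycin B control wells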
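assay system = Cy5-tagged RRE RNA duplex with fluorescein-tagged Rev peptide | incubation = 5 + 15 min at 25 °C | also added = labelled Rev peptide | measure = % inhibition of FRET ratio versus controls | benchmarks = DMSO wells as 0% and neomycin B wells as 100% inhibition | measured by = FRET fluorescence readout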
ERb SRC1 inh: blocks coactivator binding to human estrogen receptor beta; Q92731; TR-FRET ER-beta LBD / SRC1-Cy5 peptide binding; receptor agonist-loaded with 1 µM estradiol; inhibition, % at 25.6 µM; hit rate 1.3% among 86,000; AID 633;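 active = compounds whose percent inhibition of the receptor-coactivator binding signal exceeds about 50% in the single-dose screen, limit read from the data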;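 note: 0% = receptor plus peptide wells without compound and 100% = peptide-only wells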
Target sequence (Q92731 whole entry, looked up, the tested form may be a part): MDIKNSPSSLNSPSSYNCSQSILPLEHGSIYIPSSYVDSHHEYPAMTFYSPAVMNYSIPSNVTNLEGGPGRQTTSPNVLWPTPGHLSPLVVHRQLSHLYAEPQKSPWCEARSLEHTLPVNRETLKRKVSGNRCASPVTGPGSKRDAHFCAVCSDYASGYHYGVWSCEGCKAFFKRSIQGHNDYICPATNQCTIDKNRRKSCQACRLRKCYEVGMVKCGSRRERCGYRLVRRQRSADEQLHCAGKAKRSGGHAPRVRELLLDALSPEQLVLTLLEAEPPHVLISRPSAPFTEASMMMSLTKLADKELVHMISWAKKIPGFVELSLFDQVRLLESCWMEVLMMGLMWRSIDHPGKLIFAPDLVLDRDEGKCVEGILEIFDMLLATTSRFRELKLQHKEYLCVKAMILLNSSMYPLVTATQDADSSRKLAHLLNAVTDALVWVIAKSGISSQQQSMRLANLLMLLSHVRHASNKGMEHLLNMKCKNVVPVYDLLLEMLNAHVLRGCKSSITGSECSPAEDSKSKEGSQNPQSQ
ERa SRC1 pot: enhances coactivator binding to human estrogen receptor alpha | P03372 | TR-FRET ERalpha-LBD/SRC-Cy5 coactivator binding, 2 h; 100 = basal binding, no effect | coactivator binding (% of control), % at 25.6 µM | hit rate 1.3% among 86,000; in the data active = activity above about 200%;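 note: binding measured in presence of low estradiol as agonist stimulus; 0% = peptide alone without receptor and 100% = receptor with peptide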
ERa SRC1 inh: blocks coactivator binding to human estrogen receptor alpha. inhibition, % at 25.6 µM. P03372. TR-FRET ER-alpha LBD / SRC-1 peptide, estradiol-bound. hit rate 1.7% among 86,000; in the data active = inhibition above about 50%;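 note: 0% = receptor plus peptide control and 100% = peptide only without receptor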
Active calls of the source: *; · = no result shown; [ ] = dose if it differs, or a comment.

SMILES | sEH inhibitor | sEH activator | HIV Rev-RRE inh | ERb SRC1 inh | ERa SRC1 pot | ERa SRC1 inh
CC(C)(C)OC(=O)c1c(N)n(Cc2ccco2)c2nc3ccccc3nc12 | -4.2 | 5.6 | 33.5 | 9.4 | 99.5 | 12.1
CC(=O)NC(C)Cc1ccccc1 (stereo unspecified) | 8.1 | -7.9 | -6.5 | 3.0 | 106.7 | -4.0
Cn1cccc1CN1CCN(C(=O)COc2ccccc2)CC1 | 12.3 | -12.8 | 3.6 | 93.1*[fluorescence artefact?] | 101.4 | 0.2
CCOC(=O)c1c(N)n(CCN2CCCCC2)c2nc3ccccc3nc12 | -13.9 | 11.3 | 37.7* | -1.6 | 89.3 | -20.7
C[C@]12CCC(=O)C=C1CCC1C2CC[C@@]2(C)C1CC[C@@]2(O)CC#N (stereo partly specified) | · | · | · | 54.4* | 96.8 | 1.2
Cc1cccc(N=Cc2c(O)n(-c3ccccc3C)c(=O)[nH]c2=O)c1 | 0.5 | -4.7 | 14.2 | -5.4 | 112.7 | 2.4
Cc1nnc2n1-c1ccc(Cl)cc1C(c1ccccc1)=NC2 | · | · | · | 8.5 | 113.1 | -10.9
CN1C(=O)C(=Cc2ccc(N3CCCCCC3)o2)C(=O)N(C)C1=S | 7.1 | -4.5 | 123.8*[fluorescence artefact?] | · | · | ·
CC(Cc1ccccc1)NC(=O)NC(C)Cc1ccccc1 (stereo unspecified) | 97.9* | -97.9 | 2.0 | 1.6 | 92.8 | 12.7
C=CCNC(=O)c1c(N)n(Cc2ccco2)c2nc3ccccc3nc12 | -24.5 | 24.1 | 50.0* | 18.4 | 75.0 | 17.3
CCCCN1C(=O)/C(=C/c2ccc(N(C)C)cc2)C(=O)N(Cc2ccco2)C1=O | -3.5 | 4.2 | 53.0* | · | · | ·
CCCCn1c(O)c(C(CC)=NCCCN(C)C)c(=O)[nH]c1=O | 11.1 | -8.3 | 2.9 | 0.6 | 109.6 | 2.0
CN(C)C1=NC(N(C)C)=NP(N(C)C)(N(C)C)=N1 | -1.3 | -0.2 | 3.6 | 4.2 | 123.0 | -5.3
CCCCn1c(N)c(C(=O)NCCN2CCOCC2)c2nc3ccccc3nc21 | 0.1 | -1.2 | 3.1 | 3.0 | 92.2 | -2.8
COc1ccc(-n2c(O)c(C(C)=NCc3ccco3)c(=O)[nH]c2=O)cc1 | 1.5 | -4.3 | 6.4 | -17.8 | 95.9 | -42.3
CC(=O)NC1CC2CCC(C1)N2 (stereo unspecified) | 4.3 | -0.4 | 3.7 | 23.9 | 106.6 | 14.7
CC12CCC(=O)C=C1CCC1C2CCC2(C)C(O)CCC12 (stereo unspecified) | · | · | · | 5.6 | 121.5 | -0.6
CN(C)c1ccc(N=Cc2c(O)n(CCC3=CCCCC3)c(=O)[nH]c2=O)cc1 | 6.8 | -9.5 | 9.6 | 5.5 | 89.5 | 13.6
CN1CCN(c2ccc(N)cc2)CC1 | -12.9 | 9.7 | 9.0 | 90.6*[fluorescence artefact?] | 13.5 | 84.0*[fluorescence artefact?]
Cc1ccccc1-n1c(O)c(C=Nc2ccc(N(C)C)cc2)c(=O)[nH]c1=O | 1.3 | -1.1 | 41.3* | 35.5 | 91.2 | 7.0
N#Cc1ccccc1Cn1cc(C(=O)c2ccco2)c2ccccc21 | -1.8 | 6.2 | 7.2 | 1.9 | 117.1 | 0.3
COCCNC(=O)c1c(N)n(Cc2ccco2)c2nc3ccccc3nc12 | 1.7 | -2.1 | 36.0* | 19.3 | 79.0 | 2.6
CCN(CC)c1ccc(N=Cc2c(O)n(CCC3=CCCCC3)c(=O)[nH]c2=O)cc1 | 2.5 | -5.3 | 41.6* | 3.8 | 121.8 | 4.6
C=CCOC(=O)COc1cc(C)cc2oc(=O)c3c(c12)CCC3 | 4.2 | -2.3 | 2.0 | 4.0 | 103.3 | -2.5
C=CCn1c(O)c(C=Nc2ccc(N(CC)CC)cc2)c(=O)[nH]c1=O | 3.8 | -0.3 | 56.2* | 6.6 | 87.4 | 0.7
SMILES | sEH inhibitor | sEH activator | HIV Rev-RRE inh | ERb SRC1 inh | ERa SRC1 pot | ERa SRC1 inh
Nc1c(C(=O)NCCN2CCOCC2)c2nc3ccccc3nc2n1Cc1ccco1 | -4.2 | 3.7 | 44.9* | 31.5 | 62.9 | 4.9
CCCCN1C(=O)/C(=C\c2ccco2)C(=O)N(CCc2ccccc2)C1=O | -3.4 | 9.6 | 32.0 | · | · | ·
CN1CCN(c2ccc(N)c(N3CCN(C)CC3)c2)CC1 | -0.9 | 1.2 | 8.2 | 18.7 | 72.5 | 11.2
O=c1[nH]c(=O)n(Cc2ccco2)c(O)c1C=NCCN1CCOCC1 | · | · | 23.1 | -1.8 | 91.4 | -0.4
CCN(CC)c1ccc(/C=C2/C(=O)NC(=O)N(CC3CCCO3)C2=O)cc1 (stereo unspecified) | -6.9 | 7.8 | 89.5*[fluorescence artefact?] | · | · | ·
O=c1[nH]c(=O)n(-c2cccc(Cl)c2)c(O)c1/C=N/c1ccccn1 | 0.1 | 0.0 | 13.8 | -0.8 | 109.8 | -6.9
COc1ccc2nc(/N=C/c3c(O)n(-c4cccc(Cl)c4)c(=O)[nH]c3=O)sc2c1 | 1.9 | 0.9 | 35.9* | · | · | ·
